Results pooled from the literature.
Each line is one published result; the experiments were not run side by side.
Read-out: cell growth or viability

CO[C@H]1/C=C\C=C(/C)C(=O)NC2=CC(=O)C(NCCN(C)C)=C(C[C@@H](C)C[C@H](OC)[C@H](O)[C@@H](C)/C=C(\C)[C@@H]1OC(N)=O)C2=O — IC50 (ARPE-19; MTT): 0.15 µM
Cc1cc(Oc2ccc(NC(=O)c3sc(-c4ccccc4)nc3C)cc2F)n2ncnc2n1 — IC50 (L02; MTT): > 50 µM
CC[C@@H](C)[C@H](N)C(=O)N1Cc2ccccc2C1 — IC50 (OCI-AML2; ATP luminescence; 48 h): 1.44 µM
Oc1ccc(Nc2nc(-c3ccc(Cl)cc3)cs2)cc1 — IC50 (WM-115; MTS; 24 h): 38.9 µM
COc1ccnc(COc2ccc(NC(=O)Nc3ccc(Cl)c(C(F)(F)F)c3)cc2)c1OC — IC50 (L02; MTT; 72 h): > 100 µM
Cc1ccc2c(Cl)cc(Cl)c(O)c2n1 — IC50 (L02; MTT; 48 h): > 100 µM
COc1c(C)cnc(COc2ccc(NC(=O)Nc3ccc(Cl)c(C(F)(F)F)c3)cc2)c1C — IC50 (L02; MTT; 72 h): > 100 µM
CC(=O)c1cccc(N=Nc2c(C(=O)O)cc(O)c(O)c2O)c1 — IC50 (PANC-1; MTT): 9.2 µM
Cc1cc(Oc2ccc(NC(=O)c3sc(-c4ccccc4)nc3C)cc2F)c2nncn2n1 — IC50 (L02; MTT): > 50 µM
Cc1c(OCC(F)(F)F)ccnc1COc1ccc(NC(=O)Nc2cc(F)cc(F)c2)cc1 — IC50 (L02; MTT; 72 h): > 100 µM
O=C(O)/C=C/c1ccc(O)cc1 — IC50 (PANC-1; MTT): > 50 µM
C#CCSc1nc(Sc2nnnn2-c2ccccc2)c2nnn(Cc3ccc(OC)cc3)c2n1 — IC50 (OCI-AML-3; MTS; 6 days): 4.72 µM
CCn1c(=O)c(-c2ccc(-c3cncs3)cc2Cl)cc2cnc(Nc3ccc(N4CCN(C)CC4)cc3)nc21 — IC50 (PANC-1; MTT; 24 h): 14.1 µM
c1cnc2c(c1)ccc1cccnc12 — IC50 (L02; MTT; 48 h): > 50 µM
O=C(N/N=C/c1c(O)ccc2ccccc12)c1cc(-c2ccc3ccccc3c2)n[nH]1 — IC50 (WM-115; MTS; 48 h): 5.6 µM
COc1cc(C2Oc3cc([C@H]4Oc5cc(O)cc(O)c5C(=O)[C@@H]4O)ccc3OC2CO)ccc1O (some centres unmarked) — IC50 (RWPE-1; CCK-8; 72 h): > 300 µM
C=CCNC1=C2C[C@@H](C)C[C@H](OC)[C@H](O)[C@@H](C)/C=C(\C)[C@H](OC(N)=O)[C@@H](OC)/C=C\C=C(/C)C(=O)NC(=CC1=O)C2=O — IC50 (ARPE-19; MTT): 1 µM
COc1c(C)cnc(COc2ccc(NC(=O)Nc3ccc(F)cc3)cc2)c1C — IC50 (L02; MTT; 72 h): > 100 µM
Cc1cc(Oc2ccc(NC(=O)c3cnn(-c4ccc(Cl)cc4)c3C(F)(F)F)cc2F)c2nncn2n1 — IC50 (L02; MTT): > 50 µM
Cc1c(OCC(F)(F)F)ccnc1COc1ccc(NC(=O)Nc2ccc(Cl)cc2)cc1 — IC50 (L02; MTT; 72 h): > 100 µM
Cc1cc(Oc2ccc(NC(=O)c3sc(-c4ccccn4)nc3C)cc2F)c2nncn2n1 — IC50 (L02; MTT): > 50 µM
CCN1C(=O)N(c2c(F)c(OC)cc(OC)c2F)Cc2cnc3[nH]c(CN4CCOCC4)cc3c21 — IC50 (Li-7; ATP luminescence; 96 h): 0.054 µM
Cc1c(OCC(F)(F)F)ccnc1COc1ccc(NC(=O)Nc2cccc(C(F)(F)F)c2)cc1 — IC50 (L02; MTT; 72 h): > 100 µM
CCOc1cc(OCC)cc(C(=O)O[C@@H]2CN3Cc4c(cc5c(c4OC)OCO5)[C@@]24C=C[C@H](OC)C[C@@H]34)c1 — IC50 (PANC-1; WST-1): 8.3 µM
Cc1cc(Oc2ccc(NC(=O)c3cc(-c4cccs4)no3)cc2F)n2ncnc2n1 — IC50 (L02; MTT): > 50 µM
COc1cc(-c2ncn(/C=C\C(=O)OC(C)C)n2)cc(C(F)(F)F)c1 — IC50 (OCI-AML-3; 72 h): 0.112 µM
O=c1[nH]cc(F)c(=O)[nH]1 — IC50 (human Lymphocyte; 72 h): 18 µM
Cc1ccc(S(=O)(=O)OCC(=O)Nc2ccc(C(=O)O)c(O)c2)cc1 — IC50 (OCI-AML2): 112 µM
Nc1ncc(-c2cnn(C3CCNCC3)c2)cc1-c1nnc(CC2CC2)o1 — IC50 (OCI-AML-3; trypan blue; 72 h): 0.479 µM
Cc1cc(Oc2ccc(NC(=O)c3sc(-c4ccccc4)nc3C)cc2)c2nncn2n1 — IC50 (L02; MTT): > 50 µM
CCN1CCN(c2ccc(Nc3cc(N(C)C(=O)Nc4c(Cl)c(OC)cc(OC)c4Cl)ncn3)cc2)CC1 — IC50 (Li-7; ATP luminescence; 96 h): > 1 µM
COc1ccnc(COc2ccc(NC(=O)Nc3cc(F)cc(F)c3)cc2)c1OC — IC50 (L02; MTT; 72 h): > 100 µM
Oc1c(I)cc(Cl)c2cccnc12 — IC50 (L02; MTT; 48 h): 79 µM
COc1c(C)cnc(COc2ccc(NC(=O)Nc3cc(F)cc(F)c3)cc2)c1C — IC50 (L02; MTT; 72 h): > 100 µM
CC(C)[C@H](N)C(=O)N1CCC[C@H]1B(O)O — IC50 (OCI-AML2; ATP luminescence; 48 h): 0.08 µM
